Measured values taken from ChEMBL document CHEMBL1629670, “In vitro activities of retigeric acid B alone and in combination with azole antifungal agents against Candida albicans” (2009).
≈ marks a conversion by molar mass, not a printed value.

Tests used:
Type in all cases: functional
Candida albicans [1] = test: Antifungal activity against Candida albicans CA127 after 48 hrs by broth microdilution method; conditions: CA127, 48 h
In short: (§1)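 CLSI M27-A2 broth microdilution of clinical isolates in RPMI 1640 buffered to pH 7.0 with 0.165 M MOPS. Final inoculum 0.5 x 10^3 to 2.5 x 10^3 cells/ml, incubated 35°C for 48 h. Growth read as OD490 with background subtracted. MIC taken as the lowest drug concentration giving 80% growth reduction versus drug-free control. Run in triplicate.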

Candida albicans [2] = test: Antifungal activity against Candida albicans CA3 after 48 hrs by broth microdilution method; conditions: CA3, 48 h; in short: as §1
Candida albicans [3] = test: Antifungal activity against Candida albicans CA135 after 48 hrs by broth microdilution method; conditions: CA135, 48 h; in short: as §1
Candida albicans [4] = test: Antifungal activity against Candida albicans CA1 after 48 hrs by broth microdilution method; conditions: CA1, 48 h; in short: as §1
Candida albicans [5] = test: Antifungal activity against Candida albicans CA10 after 48 hrs by broth microdilution method; conditions: CA10, 48 h; in short: as §1
Candida albicans [6] = test: Antifungal activity against Candida albicans CA4 after 48 hrs by broth microdilution method; conditions: CA4, 48 h; in short: as §1
Candida albicans [7] = test: Antifungal activity against Candida albicans CA137 after 48 hrs by broth microdilution method; conditions: CA137, 48 h; in short: as §1
Candida albicans [8] = test: Antifungal activity against Candida albicans CA2 after 48 hrs by broth microdilution method; conditions: CA2, 48 h; in short: as §1
Candida albicans [9] = test: Antifungal activity against Candida albicans CA132 after 48 hrs by broth microdilution method; conditions: CA132, 48 h; in short: as §1
Candida albicans [10] = test: Antifungal activity against Candida albicans CA138 after 48 hrs by broth microdilution method; conditions: CA138, 48 h; in short: as §1
Candida albicans [11] = test: Antifungal activity against Candida albicans ATCC 10231 by broth microdilution method
In short: as §1, with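 “microdilution” for “microdilution of clinical isolates”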

Compound | MIC (Candida albicans [1]) | MIC (Candida albicans [2]) | MIC (Candida albicans [3]) | MIC (Candida albicans [4]) | MIC (Candida albicans [5]) | MIC (Candida albicans [6]) | MIC (Candida albicans [7]) | MIC (Candida albicans [8]) | MIC (Candida albicans [9]) | MIC (Candida albicans [10]) | MIC (Candida albicans [11])
CCC(C)n1ncn(-c2ccc(N3CCN(c4ccc(OCC5COC(Cn6cncn6)(c6ccc(Cl)cc6Cl)O5)cc4)CC3)cc2)c1=O (stereo unspecified) [ITRACONAZOLE] | 0.016 µg/mL (≈ 0.0227 µM) | 0.031 µg/mL (≈ 0.0439 µM) | 32 µg/mL (≈ 45.3 µM) | 0.125 µg/mL (≈ 0.177 µM) | 128 µg/mL (≈ 181 µM) | 0.031 µg/mL (≈ 0.0439 µM) | 16 µg/mL (≈ 22.7 µM) | 0.125 µg/mL (≈ 0.177 µM) | 0.031 µg/mL (≈ 0.0439 µM) | 64 µg/mL (≈ 90.7 µM) | 
OC(Cn1cncn1)(Cn1cncn1)c1ccc(F)cc1F [FLUCONAZOLE] | 1 µg/mL (≈ 3.27 µM) | 0.25 µg/mL (≈ 0.816 µM) | 128 µg/mL (≈ 418 µM) | 0.25 µg/mL (≈ 0.816 µM) | 256 µg/mL (≈ 836 µM) | 1 µg/mL (≈ 3.27 µM) | 64 µg/mL (≈ 209 µM) | 0.5 µg/mL (≈ 1.63 µM) | 0.5 µg/mL (≈ 1.63 µM) | 128 µg/mL (≈ 418 µM) | 0.5 µg/mL (≈ 1.63 µM)
